Measured values: ChEMBL document CHEMBL2169874, “Design, synthesis, and pharmacological evaluation of novel hybrid compounds to treat sickle cell disease symptoms. part II: furoxan derivatives” (J Med Chem, 2012)
Calls of active or inactive are those of the source. The calls are words filed in the database; no cut-off is given here.

What was measured:
Mus musculus [1] = assay: Mutagenicity in Swiss mouse assessed as micronucleated reticulocytes in peripheral blood at 100 mg/kg, po after 30 hrs by micronucleus test; assay type: toxicity, organism-based; parameters: dose 100 mg/kg, route oral; details: in vivo
Procedure, shortened: (§1)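 Swiss mice of both sexes (25−30 g), 10 per group, gavaged at 25, 50 or 100 mg/kg. Negative control: 1% CMC/0.2% Tween by gavage; positive control: cyclophosphamide 50 mg/kg ip. Blood collected 30 h later, slides prestained with acridine orange. 1000 reticulocytes scored per animal for micronucleated cells; mean with SD.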

Mus musculus [2] = assay: Mutagenicity in Swiss mouse assessed as micronucleated reticulocytes in peripheral blood at 50 mg/kg, po after 30 hrs by micronucleus test; assay type: toxicity, organism-based; parameters: dose 50 mg/kg, route oral; details: in vivo; procedure, shortened: as §1
Mus musculus [3] = assay: Mutagenicity in Swiss mouse assessed as micronucleated reticulocytes in peripheral blood at 25 mg/kg, po after 30 hrs by micronucleus test; assay type: toxicity, organism-based; parameters: dose 25 mg/kg, route oral; details: in vivo; procedure, shortened: as §1
K562 [4] = assay: Upregulation of beta-soluble guanilate cyclase mRNA expression in human K562 cells at 5 and 30 uM from 24 to 96 hrs by qRT-PCR analysis relative to control; assay type: functional, cell-based
Procedure, shortened: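 K562 cells in DMEM with 10% FBS, penicillin/streptomycin, 37 °C, 5% CO2, seeded at 1 × 10^7 cells/100 mL. Treated at 5 or 30 μM for 24, 48, 72, 96 h. β-sGC mRNA by SYBR Green qRT-PCR, normalized to β-actin and GAPDH, vs DMSO control. Mean ± SEM, n = 5; Mann−Whitney test.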

K562 [5] = assay: Upregulation of gamma-globin mRNA expression in human K562 cells at 5 uM after 96 hrs by qRT-PCR analysis relative to control; assay type: functional
Procedure, shortened: (§2)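 K562 cells in DMEM with 10% FBS, penicillin/streptomycin, 37 °C, 5% CO2, seeded at 1 × 10^7 cells/100 mL. Treated at 5−100 μM for 24, 48, 72 or 96 h. γ-globin mRNA by SYBR Green qRT-PCR, normalized to β-actin and GAPDH, vs vehicle control (DMSO, or water for HU). Mean ± SEM, n = 5; ANOVA with Dunnett's test.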

K562 [6] = assay: Upregulation of gamma-globin mRNA expression in human K562 cells at 5 uM after 24 hrs by qRT-PCR analysis relative to control; assay type: functional, cell-based; procedure, shortened: as §2
Mus musculus [7] = assay: Antinociceptive activity in Swiss albino mouse assessed as inhibition of acetic-acid induced abdominal constriction at 100 umol/kg, po administered 1 hr prior to acetic-acid challenge measured after 10 mins relative to vehicle-treated control; assay type: functional; details: Abdomen
Procedure, shortened: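 Mice dosed orally at 100 μmol/kg as a suspension in 5% arabic gum in saline. 0.6% acetic acid (0.1 mL/10 g) given ip 1 h later. Starting 10 min after injection, constrictions per animal counted for 20 min. Vehicle controls received an equal volume. Expressed as % inhibition vs vehicle group; mean ± SEM, 10 animals per group; Student's t test.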

[8] = Induction of nitrite release at 10^-4 M after 1 hr by Griess method in presence of L-cysteine; assay type: physicochemical; details: 100 µM
K562 [9] = assay: Upregulation of gamma-globin mRNA expression in human K562 cells at 5 uM after 24 to 96 hrs by qRT-PCR analysis relative to control; assay type: functional, cell-based; procedure, shortened: as §2
K562 [10] = assay: Upregulation of gamma-globin mRNA expression in human K562 cells at 100 uM after 96 hrs by qRT-PCR analysis relative to control; assay type: functional; procedure, shortened: as §2

Activity [8] | Structure (SMILES) | inhibition (Mus musculus [7]) | other results
9.5% | O=C1c2ccccc2C(=O)N1CCOc1c(S(=O)(=O)c2ccccc2)no[n+]1[O-] |  | Activity (Mus musculus [1]): 6.7; Activity (Mus musculus [2]): 5.5; Activity (Mus musculus [3]): 4; Activity (K562 [4]): inactive; fold change (FC) (K562 [5]): 2.8; Activity (K562 [6]): Active; inhibition in vivo at 100 µmol/kg (Mus musculus [7]): 43%
9.7% | O=C(OCc1c(-c2ccccc2)no[n+]1[O-])c1ccccc1N1C(=O)c2ccccc2C1=O | inactive | 
 | NC(=O)NO [HYDROXYUREA] | inactive | Activity (Mus musculus [1]): 33.7; Activity (Mus musculus [2]): 15; Activity (Mus musculus [3]): 9.9; Activity (K562 [9]): inactive; fold change (FC) (K562 [10]): 1.77
13.2% | O=C(OCc1c(-c2ccccc2)no[n+]1[O-])c1cccc(N2C(=O)c3ccccc3C2=O)c1 | inactive | 
10.6% | O=C(OCc1c(-c2ccccc2)no[n+]1[O-])c1cc(N2C(=O)c3ccccc3C2=O)ccc1O | inactive | 
 | Cc1c(N(C)CS(=O)(=O)O)c(=O)n(-c2ccccc2)n1C | Active | 
28.1% | O=C1c2ccccc2C(=O)N1c1ccc(S(=O)(=O)NCCOc2no[n+]([O-])c2S(=O)(=O)c2ccccc2)cc1 |  | inhibition in vivo at 100 µmol/kg (Mus musculus [7]): 36%
28.2% | O=C(NCCOc1no[n+]([O-])c1S(=O)(=O)c1ccccc1)c1ccc(N2C(=O)c3ccccc3C2=O)cc1 | inactive | 
14.8% | O=C1c2ccccc2C(=O)N1Cc1c(-c2ccccc2)no[n+]1[O-] | inactive | 

Structure (SMILES) | Activity [8] | inhibition (Mus musculus [7]) | other results
O=[N+]([O-])O[C@H]1CO[C@H]2[C@@H]1OC[C@H]2O[N+](=O)[O-] [ISOSORBIDE DINITRATE] | 11.6% |  | 
